pIC50, pKi: −log10 of the molar value. Activity calls are given as the source filed them.
Key:
[1] = biological target: T1, Cannabinoid receptor 2 (Homo sapiens, UniProt P34972); assay: Binding affinity to human CB2 receptor
[2] = biological target: T2, Cannabinoid receptor 1 (Homo sapiens, UniProt P21554); assay: Binding affinity to human CB1 receptor
[3] = biological target: T2, Cannabinoid receptor 1; assay: Agonist activity at human CB1 receptor expressed in CHO-K1 cells assessed as inhibition of forskolin-stimulated cAMP level relative to control; type: functional, cell-based
How it was run: (§1)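 Receptor (human or rat CB1 or CB2) expressed in CHO-K1 cells, 1000 cells per well, added to compound and incubated at room temperature for 15 min. Read-out is IC50 with Emax.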

[4] = biological target: T2, Cannabinoid receptor 1; assay: Agonist activity at human CB1 receptor expressed in CHO-K1 cells assessed as inhibition of forskolin-stimulated cAMP level; type: functional, cell-based; how it was run: as §1
[5] = biological target: T1, Cannabinoid receptor 2; assay: Agonist activity at human CB2 receptor expressed in CHO-K1 cells assessed as inhibition of forskolin-stimulated cAMP level; type: functional, cell-based; how it was run: as §1
[6] = Plasma protein binding in rat assessed as fraction unbound; type: ADME, cell-free
How it was run: (§2)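 Free fraction in rat plasma measured by ultrafiltration or equilibrium dialysis after incubation with rat plasma.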

[7] = biological target: T1, Cannabinoid receptor 2; assay: Agonist activity at human CB2 receptor expressed in CHO-K1 cells assessed as inhibition of forskolin-stimulated cAMP level relative to control; type: functional, cell-based; how it was run: as §1
[8] = Plasma concentration in Lewis rat complete Freund's adjuvant-induced hyperalgesia model at 100 mg/kg, po and sc at 120 mins; type: ADME, organism-based; set-up: dose 100 mg/kg, route oral
How it was run: (§3)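 Rats with CFA-induced hyperalgesia dosed orally or subcutaneously at 100 mpk. Naproxen 20 mg/kg and vehicle served as controls. Paw withdrawal threshold read at baseline, after CFA, and post-dose (30, 60 or 120 min). Plasma, brain and CSF drug levels measured at the 60 or 120 min post-dose timepoint.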

[9] = biological target: Cannabinoid receptor 1 (Rattus norvegicus, UniProt P20272); assay: Agonist activity at rat CB1 receptor expressed in CHO-K1 cells assessed as inhibition of forskolin-stimulated cAMP level; type: functional, cell-based; how it was run: as §1
Cannabinoid receptor 1 (Rattus norvegicus, UniProt P20272), sequence (P20272 whole entry): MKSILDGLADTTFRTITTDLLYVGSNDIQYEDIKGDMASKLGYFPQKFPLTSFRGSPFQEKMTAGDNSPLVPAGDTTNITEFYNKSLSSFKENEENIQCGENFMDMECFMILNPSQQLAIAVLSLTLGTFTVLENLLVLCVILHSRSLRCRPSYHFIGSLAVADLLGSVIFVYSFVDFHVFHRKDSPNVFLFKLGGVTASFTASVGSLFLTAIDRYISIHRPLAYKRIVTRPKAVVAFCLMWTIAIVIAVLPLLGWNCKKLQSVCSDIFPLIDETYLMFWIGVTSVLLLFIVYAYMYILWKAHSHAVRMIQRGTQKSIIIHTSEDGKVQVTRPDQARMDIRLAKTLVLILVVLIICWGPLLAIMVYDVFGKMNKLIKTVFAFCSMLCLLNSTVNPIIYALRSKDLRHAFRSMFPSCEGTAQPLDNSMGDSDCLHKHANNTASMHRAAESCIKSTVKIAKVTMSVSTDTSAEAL

[10] = biological target: T3, Cannabinoid receptor 2 (Rattus norvegicus, UniProt Q9QZN9); assay: Agonist activity at rat CB2 receptor expressed in CHO-K1 cells assessed as inhibition of forskolin-stimulated cAMP level; type: functional, cell-based; how it was run: as §1
T3 sequence (Q9QZN9 whole entry): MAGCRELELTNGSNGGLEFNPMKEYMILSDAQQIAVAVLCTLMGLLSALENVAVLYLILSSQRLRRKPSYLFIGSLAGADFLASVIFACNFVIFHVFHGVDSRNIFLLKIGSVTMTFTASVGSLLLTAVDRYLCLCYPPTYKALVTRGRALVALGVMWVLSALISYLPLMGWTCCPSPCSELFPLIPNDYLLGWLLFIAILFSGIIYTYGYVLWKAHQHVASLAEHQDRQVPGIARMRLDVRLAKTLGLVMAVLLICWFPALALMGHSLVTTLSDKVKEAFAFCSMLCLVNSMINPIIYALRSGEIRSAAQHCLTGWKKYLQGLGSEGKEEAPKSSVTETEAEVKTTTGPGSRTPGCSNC

[11] = tested on: Rattus norvegicus; assay: Analgesic activity in Lewis rat complete Freund's adjuvant-induced hyperalgesia model assessed as reversal in paw withdrawal threshold at 100 mg/kg, po and sc; type: functional, organism-based; set-up: dose 100 mg/kg; how it was run: as §3
[12] = biological target: T4, Cannabinoid receptor 2 (Rattus norvegicus) (UniProt Q9QZN9); assay: Agonist activity at rat CB2 receptor expressed in CHO-K1 cells assessed as inhibition of forskolin-stimulated cAMP level relative to control; type: functional, cell-based; how it was run: as §1
T4 sequence (whole entry): T3 sequence (Q9QZN9 whole entry)

[13] = Drug level in cerebrospinal fluid of Lewis rat complete Freund's adjuvant-induced hyperalgesia model at 100 mg/kg, po and sc at 120 mins; type: ADME, organism-based; set-up: dose 100 mg/kg, route oral; settings: read-out: Drug uptake; how it was run: as §3
[14] = Drug level in brain of Lewis rat complete Freund's adjuvant-induced hyperalgesia model at 100 mg/kg, po and sc at 120 mins; type: ADME, organism-based; set-up: dose 100 mg/kg, route oral; settings: read-out: Drug uptake; how it was run: as §3
[15] = Plasma protein binding in rat; type: ADME, cell-free; settings: read-out: PPB (converted); how it was run: as §2
[16] = Drug level in cerebrospinal fluid of Lewis rat complete Freund's adjuvant-induced hyperalgesia model at 100 mg/kg, po and sc at 60 mins; type: ADME, organism-based; set-up: dose 100 mg/kg, route oral; settings: read-out: Drug uptake; how it was run: as §3
[17] = tested on: Rattus norvegicus; assay: Neurotoxicity in rat assessed as impairment of motor co-ordination at 100 mg/kg, po by rotarod method; type: toxicity, organism-based; set-up: dose 100 mg/kg, route oral; settings: in vivo
[18] = Drug level in brain of Lewis rat complete Freund's adjuvant-induced hyperalgesia at 100 mg/kg, po and sc at 60 mins; type: ADME, organism-based; set-up: dose 100 mg/kg, route oral; settings: read-out: Drug uptake; how it was run: as §3
[19] = biological target: Cannabinoid receptor 1 (Rattus norvegicus) (UniProt P20272); assay: Agonist activity at rat CB1 receptor expressed in CHO-K1 cells assessed as inhibition of forskolin-stimulated cAMP level relative to control; type: functional, cell-based; how it was run: as §1
Cannabinoid receptor 1 (Rattus norvegicus), sequence (P20272 whole entry): as the sequence (P20272 whole entry) above

[20] = Plasma concentration in Lewis rat complete Freund's adjuvant-induced hyperalgesia model at 100 mg/kg, po and sc at 60 mins; type: ADME, organism-based; set-up: dose 100 mg/kg, route oral; how it was run: as §3

T2 sequence (P21554 whole entry): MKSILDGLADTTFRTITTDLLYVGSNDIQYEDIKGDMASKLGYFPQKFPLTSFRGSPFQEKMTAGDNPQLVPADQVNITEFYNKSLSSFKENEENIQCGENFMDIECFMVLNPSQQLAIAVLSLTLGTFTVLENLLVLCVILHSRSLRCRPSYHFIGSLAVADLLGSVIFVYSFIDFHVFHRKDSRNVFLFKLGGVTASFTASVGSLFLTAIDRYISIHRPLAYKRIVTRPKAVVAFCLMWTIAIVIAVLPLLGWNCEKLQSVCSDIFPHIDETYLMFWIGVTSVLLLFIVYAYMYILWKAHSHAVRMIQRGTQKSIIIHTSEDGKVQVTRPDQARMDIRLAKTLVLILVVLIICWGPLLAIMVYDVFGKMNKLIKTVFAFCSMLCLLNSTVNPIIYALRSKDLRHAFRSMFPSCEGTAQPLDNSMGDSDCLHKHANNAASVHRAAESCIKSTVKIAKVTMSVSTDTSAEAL
T1 sequence (P34972 whole entry): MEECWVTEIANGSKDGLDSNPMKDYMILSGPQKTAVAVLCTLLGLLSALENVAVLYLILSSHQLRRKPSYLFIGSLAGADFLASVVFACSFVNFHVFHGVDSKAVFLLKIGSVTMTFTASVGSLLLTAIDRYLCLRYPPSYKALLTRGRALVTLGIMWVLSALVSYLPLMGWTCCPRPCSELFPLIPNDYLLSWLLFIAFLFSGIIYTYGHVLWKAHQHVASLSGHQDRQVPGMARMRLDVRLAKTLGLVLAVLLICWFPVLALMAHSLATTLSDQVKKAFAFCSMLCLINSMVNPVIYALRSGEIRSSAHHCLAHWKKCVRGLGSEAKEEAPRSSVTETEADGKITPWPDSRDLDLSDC

Row | SMILES | Emax [3] | pIC50 [4] | pIC50 [5] | fraction unbound [6] | Emax [7] | also measured
1 | COc1ccc2c(c1)c(CCN1CCOCC1)c(C)n2C(=O)c1cccc(Cl)c1Cl |  |  |  |  |  | pKi [1]: 8.00; pKi [2]: 5.70
2 | O=C(Nc1cccc(C(F)(F)F)n1)c1nc(CN2CCS(=O)(=O)CC2)c2ccccn12 | 54% | 4.90 | 7.36 | 0.11 | 80% | 
3 | O=C(NC(c1ccncc1)c1ccc(F)cc1)c1nc(N2CCC(F)(F)C2)c2cnccn12 (stereo not given) |  | < 4.77 | 7.04 | 0.03 | 96% | 
4 | O=C(N[C@H](c1ccccn1)C(F)(F)F)c1nc(N2CCOCC2)c2cnccn12 |  | < 4.77 | 6.86 | 0.18 | 94% | 
5 | O=C(Nc1cccc(C(F)(F)F)n1)c1nc(CN2CCC(F)(F)CC2)c2ccccn12 | 100% | 6.46 | 8.77 |  | 98% | 
6 | O=C(NC(c1cccnc1)C(F)(F)F)c1nc(N2CCOCC2)c2cnccn12 (stereo not given) |  | < 4.77 | 7.16 | 0.25 | 98% | 
7 | C[C@@H](NC(=O)c1nc(N2CCC(F)(F)CC2)c2cnccn12)C(C)(C)C |  | < 4.77 | 7.44 | 0.06 | 99% | 
8 | O=C(NCC1(CO)CCCC1)c1nc(N2CCOCC2)n2ccccc12 |  | < 4.77 | 7.48 | 0.16 | 99% | concentration at 2 h [8]: 4300 nM; pIC50 [9]: < 4.77; pIC50 [10]: 7.24; Activity [11]: inactive; Emax [12]: 87%; concentration at 2 h [13]: 300 nM; concentration at 2 h [14]: 1300 nM; fraction unbound [15]: 0.16
9 | O=C(c1cccc(Cl)c1Cl)c1nc(CN2CCOCC2)c2ccccn12 | 66% | 5.59 | 8.30 | 0.24 | 94% | concentration at 1 h [16]: 110 nM; Activity [17]: Toxic; pIC50 [9]: 5.97; pIC50 [10]: 7.96; concentration at 1 h [18]: 5400 nM; Activity [11]: Dose-dependent effect; Emax [12]: 87%; Emax [19]: 104%; concentration at 1 h [20]: 4500 nM; fraction unbound [15]: 0.24
10 | O=C(c1cccc(Cl)c1Cl)c1nc(CN2CCC(F)(F)CC2)c2ccccn12 | 101% | 7.05 | 9.52 |  | 110% | 
11 | O=C(NC(C1CC1)C1CC1)c1nc(C2CC2)n2ccccc12 |  | < 4.77 | 8.15 | 0.03 | 99% | 
12 | O=C(c1cccc(F)c1C(F)(F)F)c1nc(CN2CCOCC2)c2ccccn12 | 97% | 5.65 | 9.15 | 0.03 | 98% | 
13 | CC(C)(C)CNC(=O)c1nc(C2CC2)n2ccccc12 |  | < 4.77 | 7.68 | 0.05 | 97% | 
14 | O=C(N[C@H](c1ccccn1)C(F)(F)F)c1nc(N2CCOCC2)n2ccccc12 | 55% | 6.15 | 7.68 | 0.1 | 97% | 
15 | O=C(NCC1(CO)CCCC1)c1nc(CN2CCC(F)(F)CC2)n2ccccc12 | 99% | 7.17 | 8.52 |  | 88% | 

Reference: ChEMBL document CHEMBL1759910, “Imidazopyridine CB2 agonists: optimization of CB2/CB1 selectivity and implications for in vivo analgesic efficacy” (Bioorg Med Chem Lett, 2011)
